# Shown are actives, neighbours in structure and some others; about 1.5% of the full set was active somewhere.
# TbMetRS inhib – blocks T. brucei methionyl-tRNA synthetase activity | purified T. brucei MetRS, ATP depletion, Kinase-Glo luminescence | inhibition, % at 11.9 µM | hit rate 0.4% among 360,000 | AID 624268;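 active means inhibition above a per-plate cutoff of the control wells' mean inhibition plus 3 SD, cut at about 5.5% in these data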;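 further: 0% = DMSO wells median and 100% = median of wells with control inhibitor compound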
#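 technique = Kinase-Glo luminescence, ATP depletion format | system = purified MetRS (methionyl-tRNA synthetase) enzyme from Trypanosoma brucei | timing = 15 min preincubation, 2 h reaction, all 25 °C | evaluation = percent inhibition versus plate control medians | dosing = single dose, 11.9 µM final nominal, 0.9% final DMSO | also added = substrates ATP, L-methionine and bulk Escherichia coli tRNA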
# MsrA act – bovine methionine sulfoxide reductase A activation. activation, % at 10.6 µM. hit rate 0.3% among 360,000. purified bovine MsrA, absorbance read-out. AID 602163; in the data active means activation above about 7.5%;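 further: 0% = vehicle and 100% = reference activator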
# MsrA inhibitor – bovine MsrA inhibition; purified bovine MsrA, absorbance read-out; inhibition, % at 15.5 µM; hit rate 0.75% among 360,000; AID 651718;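 further: 0% = vehicle wells with enzyme and 100% = reference inhibitor wells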
# proCasp7 act – activates human procaspase-7, counter-screen for procaspase-3 activators. P55210. recombinant procaspase-7, Ac-DEVD-pNA absorbance 405 nm; D23A/D198A/D206A triple mutant, cannot self-cleave; scale: DMSO 0, 5 µM enzyme 100. activation, % at 8.5 µM. hit rate 0.093% among 330,000. AID 463210;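 active means percent activation above the screen-wide mean plus 3 SD, cut at about 25% in these data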
# Target sequence (P55210 whole entry D23A/D198A/D206A): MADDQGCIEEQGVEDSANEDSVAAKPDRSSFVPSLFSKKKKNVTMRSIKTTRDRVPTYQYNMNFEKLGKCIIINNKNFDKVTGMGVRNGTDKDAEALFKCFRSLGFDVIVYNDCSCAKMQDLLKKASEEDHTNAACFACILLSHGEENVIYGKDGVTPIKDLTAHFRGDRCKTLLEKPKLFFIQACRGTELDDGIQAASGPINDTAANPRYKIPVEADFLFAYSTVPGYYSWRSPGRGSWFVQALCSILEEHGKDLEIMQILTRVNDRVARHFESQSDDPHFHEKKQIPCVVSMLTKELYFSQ
#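 Replicates: singlicate. Assay system: Procaspase-7 triple mutant (PC-7 D3A). Signal: 405 nm absorbance of p-nitroaniline. Times: 1 h preincubation, 2 h reaction. Buffer or medium: Zinc-free HEPES pH 7.4 with 300 mM NaCl, 0.01% Triton X-100. Also added: DEVD-pNA substrate. Benchmarks: DMSO wells as 0%, DMSO with 5 µM added PC-7 as 100%.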
# procasp3 activ – activates human procaspase-3. hit rate 0.11% among 330,000. AID 463141. activation, % at 8.5 µM. P42574. recombinant procaspase-3 D3A, Ac-DEVD-pNA absorbance 405 nm;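 active means activation above the mean of all tested compounds plus 3 SD, cut at about 21% in these data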;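 further: 0% = DMSO alone and 100% = DMSO wells spiked with extra 5 µM PC-3 D3A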
#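 Assay system: Autoprocessing-dead procaspase-3 D3A mutant enzyme; also added: Ac-DEVD-pNA; doses: one concentration, 8.5 µM nominal, 0.8% DMSO; times: 1 h compound preincubation, 2 h substrate hydrolysis at 25 °C; technique: 405 nm absorbance of p-nitroaniline, reads at 0 and 120 min; measure: % activation between DMSO and enzyme-spiked controls; repeats: single replicate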
# MsrA conf – confirmation of bovine MsrA inhibitors | shares compounds with MsrA inhibitor | purified bovine MsrA, absorbance read-out | inhibition, % at 15.5 µM | hit rate 41% among 2,300 | AID 651822;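 further: coupled to thioredoxin reductase with NADPH and selenocystamine and DMSO as substrate; 0% = vehicle only and 100% = full effect of reference inhibitor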
# Active calls of the source: *; x = not tested or not shown. Unless noted, no stated cut-off is given here; in the data, active means inhibition above about 4.5%; inactive means the rest.
SMILES,TbMetRS inhib,MsrA act,MsrA inhibitor,proCasp7 act,procasp3 activ,MsrA conf
COC(=O)[C@]12C[C@H](CC(=O)NCc3cccc(C(F)(F)F)c3)C(=O)N(Cc3ccccc3)C1=C[C@H](C(C)(C)C)O[C@@H]2C,x,x,0,x,x,x
N#C/C(=C\c1cccs1)c1nc2ccccc2[nH]1,1,-7,1,-3,-3,x
Cc1ccn2c(=O)c(NC(=O)COc3ccccc3)c(C)nc2c1,0,-8,4.9*,3,-6,3
O=S1(=O)N[C@H](Cc2ccccc2)COc2cc(F)ccc21,x,x,0,x,x,x
CC(C)OCCCNC(=O)C1CC(=O)N(CCc2ccccc2)C1 (centres undefined),0,-3,0,-2,-1,x
COc1cc2c(cc1[N+](=O)[O-])n(C(C)C)c(=O)n2C(C)C,0,-4,8.7*,5,7,6.3*
O=Cc1ccc(N2CCCC2)c([N+](=O)[O-])c1,3,-4,6.7*,-2,-2,4.8*
C=CC[C@]12C[C@@]3(O[C@H](c4ccccn4)N=C3C[C@H](c3ccc(OC)cc3)[C@H]1C)N(C1CCN(Cc3ccccc3)CC1)C2=O,x,x,0,x,x,x
O=C(NCc1ccccc1)[C@@H]1CCCN1C(=O)[C@H]1CCCN1C(=O)c1cccs1,x,x,0,x,x,x
CC1=CC(=C(C#N)C#N)C=C(C)N1CCN1CCNCC1,0,-6,6.5*,7,1,7.9*
COc1ccc(/C=N/n2c(=O)[nH]c3c([nH]c4ccc(Cl)cc43)c2=O)cc1CN1CCCCC1,4,-3,0,-3,-3,x
COc1cc(C(=O)N/N=C/c2sc(=O)n(-c3ccccc3)c2Cl)cc(OC)c1OC,0,-1,3,1,-4,x
CCC(C)c1ccccc1NC(=O)COC(=O)C1=NN(c2ccccc2)C(=O)CC1 (centres undefined),0,-4,39*,2,-2,30*
Cc1ccc([C@H]2C[C@]34CN(Cc5ccccc5)S(=O)(=O)[C@H]3C[C@H]2O4)cc1,x,x,-1,x,x,x
CCNc1nc(NCC)nc(N/N=C/c2ccc(N(C)C)cc2)n1,0,-4,6.5*,3,-1,4.9*
Cc1ccccc1C1=NC(C(F)(F)F)(C(F)(F)F)c2c(n(C)c(=O)n(C)c2=O)N1,0,-6,5.4*,0,0,3
Cc1cc(NS(=O)(=O)c2ccc(NC(=O)C(c3ccccc3)c3ccccc3)cc2)no1,0,-11,-1,-10,0,x
CCOc1ccc(NC(=O)CC2C(=O)N(C)C(=S)N2CCCc2ccccc2)cc1 (centres undefined),0,-3,-1,-1,-2,x
O=C1C=C(c2ccccc2Oc2ccccc2)C[C@@H](c2ccc3c(c2)OCO3)C1,0,-1,0,11,1,x
CC(/C=N/NC(=O)c1nnn(-c2nonc2N)c1C(C)C)=C\c1ccco1,0,-10,4.9*,5,-2,5.8*
CC1=CC(=O)[C@@H](O)[C@@H](c2ccccc2Br)N1C,0,-5,5.3*,x,x,4
COc1ccc2nc(C)cc(N/N=C/c3ccc(F)cc3)c2c1,-1,-7,42*,-7,-15,54*
O=C(N/N=C/c1cc(Br)c(O)c(Br)c1O)c1ccc2c(c1)OCCO2,0,-5,4,-97,-69,x
COc1cc(C(=O)C(=O)c2ccc(O)c(OC)c2)ccc1O,0,-4,6.4*,-9,-7,4
Cc1ccc(-n2nc3ccc(N)cc3n2)cc1,0,-2,0,6,-2,x
COc1ccccc1NS(=O)(=O)c1cccc(C(=O)N/N=C/c2cn(-c3ccccc3)nc2-c2ccccc2)c1,0,-6,6.1*,5,-1,4
N#C/C(=N\O)c1nc2ccccc2s1,0,-7,4.7*,-7,2,3
C=CCc1c(C)nc(C)nc1N/N=C/c1ccc([N+](=O)[O-])cc1,0,-4,7.0*,-2,-6,5
COc1ccc(/C=C/C(=O)O/N=C(\N)c2ccccn2)cc1OC,0,-2,4.8*,-9,5,4
C=CCOC1=CS(=O)(=O)N(Cc2ccc(Br)cc2)c2ccc(Br)cc21,-1,-2,2,5,-3,x
